From ChEMBL document CHEMBL3872225, “Synthesis, binding assays, cytotoxic activity and docking studies of benzimidazole and benzothiophene derivatives with selective affinity for the CB2 cannabinoid receptor” (Eur J Med Chem, 2016)

What was measured:
Homo sapiens = species on record: Homo sapiens; assay: Selectivity index, ratio of Ki for displacement of [3H]CP-55940 from human recombinant CB1 receptor to Ki for displacement of [3H]CP-55940 from human recombinant CB2 receptor
Outline: (§1)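 Membranes from HEK-293 cells overexpressing human CB1 or CB2 incubated with increasing compound concentrations and 0.5 nM [3H]CP-55,940 at 30 °C for 1.5 h. […] Selectivity index is Ki CB1/Ki CB2.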

[1] = molecular target: Cannabinoid receptor 1 (CB1) (Homo sapiens, UniProt P21554); assay: Displacement of [3H]CP-55940 from human recombinant CB1 receptor expressed in HEK293 cell membranes at 1 uM incubated for 1.5 hrs relative to control; conditions: probe [3H]CP-55940
Cannabinoid receptor 1 (CB1), sequence (P21554 whole entry): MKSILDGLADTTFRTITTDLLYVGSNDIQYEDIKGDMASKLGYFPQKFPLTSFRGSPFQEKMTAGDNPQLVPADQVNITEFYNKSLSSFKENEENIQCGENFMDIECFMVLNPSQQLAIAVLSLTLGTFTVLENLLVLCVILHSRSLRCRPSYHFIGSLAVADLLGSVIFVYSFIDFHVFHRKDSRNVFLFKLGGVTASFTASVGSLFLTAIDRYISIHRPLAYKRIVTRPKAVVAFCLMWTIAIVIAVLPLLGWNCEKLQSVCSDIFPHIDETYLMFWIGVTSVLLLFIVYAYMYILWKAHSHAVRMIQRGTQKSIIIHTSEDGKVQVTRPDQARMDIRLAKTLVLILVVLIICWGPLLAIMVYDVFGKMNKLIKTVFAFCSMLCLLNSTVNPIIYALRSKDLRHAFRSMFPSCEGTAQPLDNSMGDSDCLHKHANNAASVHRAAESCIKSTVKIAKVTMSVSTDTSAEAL
Outline: (§2)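 Single-point screen on HEK-293 membranes overexpressing human CB1 or CB2. […] Compounds displacing more than 50% at 1 μM went on to full curves.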

Cannabinoid receptor 2 [2] = molecular target: T1, Cannabinoid receptor 2 (Homo sapiens, UniProt P34972); assay: Displacement of [3H]CP-55940 from human recombinant CB2 receptor expressed in HEK293 cell membranes incubated for 1.5 hrs; outline: as §1
T1 sequence (P34972 whole entry): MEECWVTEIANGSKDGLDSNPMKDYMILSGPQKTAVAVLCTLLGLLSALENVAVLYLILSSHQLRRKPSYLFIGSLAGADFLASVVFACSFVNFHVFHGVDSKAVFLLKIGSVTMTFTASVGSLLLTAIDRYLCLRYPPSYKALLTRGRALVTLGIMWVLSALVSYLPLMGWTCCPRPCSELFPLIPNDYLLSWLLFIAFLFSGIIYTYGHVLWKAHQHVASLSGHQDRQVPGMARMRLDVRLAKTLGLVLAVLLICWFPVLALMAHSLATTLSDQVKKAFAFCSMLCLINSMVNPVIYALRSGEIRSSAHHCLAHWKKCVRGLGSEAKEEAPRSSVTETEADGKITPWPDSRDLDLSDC

[3] = Cytotoxicity against human HL60 cells assessed as reduction in cell viability measured after 72 hrs by MTT assay; assay type: functional, cell-based; conditions: HL-60, 72 h
Outline: (§3)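 Cells kept in RPMI 1640 with 5% FBS, penicillin/streptomycin, 37 °C, 5% CO2. Seeded at 10,000 cells/well, then exposed to compounds at 0.001–10 μM in 5% FBS-RPMI for 72 h at 37 °C. MTT added for 4 h, formazan dissolved overnight in 10% SDS/0.1 mM HCl, absorbance read at 570 nm. […] Etoposide as positive control.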

Cannabinoid receptor 2 [4] = molecular target: T1, Cannabinoid receptor 2; assay: Displacement of [3H]CP-55940 from human recombinant CB2 receptor expressed in HEK293 cell membranes at 1 uM incubated for 1.5 hrs relative to control; outline: as §2
[5] = Cytotoxicity against human HeLa cells assessed as reduction in cell viability measured after 72 hrs by MTT assay; assay type: functional, cell-based; outline: as §3
Cannabinoid receptor 1 = Cannabinoid receptor 1 (Homo sapiens, UniProt P21554); assay: Displacement of [3H]CP-55940 from human recombinant CB1 receptor expressed in HEK293 cell membranes incubated for 1.5 hrs; outline: as §1
Cannabinoid receptor 1, sequence (P21554 whole entry): as the sequence (P21554 whole entry) above

[6] = Cytotoxicity against African green monkey Vero cells assessed as reduction in cell viability measured after 72 hrs by MTT assay; assay type: toxicity, cell-based; conditions: Chlorocebus sabaeus (African green monkey); outline: as §3
[7] = Cytotoxicity against resistant human HCT116 cells assessed as reduction in cell viability measured after 72 hrs by MTT assay; assay type: functional, cell-based; conditions: HCT-116, 72 h; outline: as §3
[8] = Cytotoxicity against human H1975-1 cells assessed as reduction in cell viability measured after 72 hrs by MTT assay; assay type: functional, cell-based; outline: as §3

| Structure (SMILES) | Ratio Ki (Homo sapiens) | inhibition at 1.5 h, 1 µM [1] [%] | IC50 (Cannabinoid receptor 2 [2]) [µM] | Ki (Cannabinoid receptor 2 [2]) [µM] | IC50 [3] [µM] | inhibition (Cannabinoid receptor 2 [4]) [%] | IC50 [5] [µM] | IC50 (Cannabinoid receptor 1) [µM] | Ki (Cannabinoid receptor 1) [µM] | IC50 at 72 h [6] [µM] | IC50 [7] [µM] | IC50 [8] [µM] |
| --- | --- | --- | --- | --- | --- | --- | --- | --- | --- | --- | --- | --- |
| COc1ccc(C(=O)n2c(C(C)C)nc3ccccc32)cc1 | > 12.5 | > 50 | 3.2 | 0.8 | 0.63 | > 50 | > 10 | > 10 | > 10 | > 10 | 0.19 | > 10 |
| CC(C)Cc1sc2ccccc2c1C(=O)c1cccc2ccccc12 | 1.4 | > 50 | 2 | 0.5 | 0.072 | > 50 | > 10 | 1.2 | 0.7 | > 10 | > 10 | > 10 |
| O=C(c1cccc2ccccc12)n1c(C2CCCCC2)nc2ccccc21 | 7.25 | > 50 | 1.7 | 0.4 | 0.22 | > 50 | > 10 | 4.9 | 2.9 | > 10 | 3.02 | > 10 |
| O=C(c1cccc2ccccc12)n1c(C2CCC2)nc2ccccc21 | 4.14 | > 50 | 5.5 | 1.4 | 0.18 | > 50 | > 10 | 9.7 | 5.8 | > 10 | > 10 | > 10 |
| COc1ccc(C(=O)n2c(C3CCCC3)nc3ccccc32)cc1 | > 20 | > 50 | 2.2 | 0.5 | 0.076 | > 50 | > 10 | > 10 | > 10 | > 10 | > 10 | > 10 |
| CC(C)Cc1nc2ccccc2n1C(=O)c1cccc2ccccc12 | > 100 | > 50 | 0.5 | 0.1 | 0.094 | > 50 | > 10 | > 10 | > 10 | > 10 | 2.17 | > 10 |
| CCCCCc1sc2ccccc2c1C(=O)c1ccc(OC)cc1 | > 33 | > 50 | 1.2 | 0.3 | 0.083 | > 50 | > 10 | > 10 | > 10 | > 10 | > 10 | > 10 |
| COc1ccc(C(=O)n2c(-c3ccc(OC)cc3)nc3ccccc32)cc1 | > 6.7 | > 50 | 5.9 | 1.5 | 0.175 | > 50 | > 10 | > 10 | > 10 | > 10 | > 10 | > 10 |
| COc1ccc(C(=O)n2c(C3CCC3)nc3ccccc32)cc1 | > 11 | > 50 | 3.6 | 0.9 | 0.047 | > 50 | > 10 | > 10 | > 10 | > 10 | > 10 | > 10 |
| CCc1sc2ccccc2c1C(=O)c1ccc(OC)cc1 | > 6.2 | > 50 | 6.6 | 1.6 | 0.046 | > 50 | > 10 | > 10 | > 10 | > 10 | > 10 | > 10 |
| CCCc1sc2ccccc2c1C(=O)c1cccc2ccccc12 | 0.6 | > 50 | 4.3 | 1 | 0.13 | > 50 | > 10 | 1 | 0.6 | > 10 | > 10 | > 10 |
